# Bioassay records from PubChem BioAssay.
# MEKK3 PB1 HTS – MEKK3-MEK5 PB1 interaction, increase or decrease; Q99759; bead-based flow cytometry, Alexa488-MEK5 binding to MEKK3; actives lie on both sides; 0 = blocked by unlabeled MEK5, 100 = vehicle; binding response (% of control), % at 10 µM; actives 1.4% (n = 290,000); AID 1529;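 active = binding response more than 3 SD above or below the average of its plate-row segment, actives on both sides; inconclusive = wells at one plate position flagged as instrument error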;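 note: Alexa488 bead fluorescence after subtracting the streptavidin-only scavenger bead signal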
# T cell modulator – T cell immune modulation candidate | 2C CD8+ T cell-vesicle binding, flow cytometry; stronger effect = lower value | response (vesicle binding), % at 7 µM | actives 0.068% (n = 330,000) | AID 2052;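 active = response, share of CD8 T cells binding vesicles, and their 90th percentile fluorescence all below set limits, cut at about 80% in these data, passing the limit was not always enough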;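 note: values below 100% mean blocked vesicle binding to the CD8+ T cells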
#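 Test system: purified 2C TCR transgenic mouse naive CD8+ T cells. Probe or stimulus: QL9-peptide-loaded Drosophila micro-vesicles bearing Ld, ICAM-1 and B7-1. Incubation: binding step 1.5 h, 37 °C, antibody labelling 20 min, ice. Measured by: flow cytometry of vesicle-bound cells.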
# MEKK2 mut-MEK5 – signal of MEK5 binding to mutant human MEKK2 PB1 domain. bead flow cytometry, Alexa488-MEK5 binding to MEKK2 mutant. percent response, % at 10 µM. actives 0.35% (n = 290,000); in the data active = percent response above about 24%, passing the limit was not always enough
# MEKK2 WT-MEK5 – raises or lowers MEK5 binding to wildtype human MEKK2 PB1 domain; Q9Y2U5; binding response (% of control), % at 10 µM; bead flow cytometry, Alexa488-MEK5 binding to MEKK2 WT; actives lie on both sides; actives 1.1% (n = 290,000); AID 1531; in the data active = binding response below about 67% or above about 130%; inconclusive = no clear call, values can overlap the other calls; inactive = in between
# Rce1 inh – yeast Ras-converting enzyme inhibition; Q03530; yeast membranes, quenched prenylated peptide cleavage fluorescence; calls only; actives 0.27% (n = 290,000); AID 2563;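 active = fall in fluorescence gain of 50% or more versus controls, with final raw signal at or below 3038400; inconclusive = same 50% fall but final raw signal above 3038400; inactive = fall in fluorescence gain under 50%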;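 note: plate controls were neutral control wells for no effect and wells lacking membranes for full effect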
# Target sequence (Q03530 whole entry, looked up): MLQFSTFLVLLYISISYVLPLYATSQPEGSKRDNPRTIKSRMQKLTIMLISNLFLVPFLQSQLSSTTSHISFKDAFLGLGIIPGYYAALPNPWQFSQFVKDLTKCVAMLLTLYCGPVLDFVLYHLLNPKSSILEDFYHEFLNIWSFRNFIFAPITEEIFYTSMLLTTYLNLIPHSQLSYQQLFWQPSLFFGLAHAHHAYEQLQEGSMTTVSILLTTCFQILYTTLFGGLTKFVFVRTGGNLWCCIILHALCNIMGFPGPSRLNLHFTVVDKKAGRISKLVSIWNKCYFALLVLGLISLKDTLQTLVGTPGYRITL
# UCH37 inh – human UCH37 deubiquitinating enzyme inhibition; purified proteasome/UCH37, Ub-AMC cleavage fluorescence; inhibition, % (no concentration beside the values); actives 0.33% (n = 330,000); AID 588478;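 active = mean inhibition over replicate wells above about 20%, limit read from the data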;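 note: 0% = compound-free wells with enzyme and 100% = wells lacking proteasome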
# Target sequence (Q9Y5K5 whole entry, looked up): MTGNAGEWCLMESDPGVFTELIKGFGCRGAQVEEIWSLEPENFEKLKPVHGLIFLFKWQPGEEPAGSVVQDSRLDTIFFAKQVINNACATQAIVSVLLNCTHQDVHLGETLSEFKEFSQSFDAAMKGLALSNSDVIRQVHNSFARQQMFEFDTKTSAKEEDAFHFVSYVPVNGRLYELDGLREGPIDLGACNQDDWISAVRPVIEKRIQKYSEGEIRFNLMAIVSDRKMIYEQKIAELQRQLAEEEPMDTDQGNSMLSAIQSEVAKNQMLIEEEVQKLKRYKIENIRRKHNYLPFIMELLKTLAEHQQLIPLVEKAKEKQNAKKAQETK
#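 Signal – fluorescence, ex 355 nm, em 460 nm · System – Proteasome-bound UCH37 · Input – 0.15 nM proteasome as dispensed · Timing – 30 min preincubation with enzyme, 25 min cleavage at room temperature · Read-out basis – percent inhibition of cleavage signal versus uninhibited and no-proteasome wells · Medium – Tris-HCl pH 7.4 with ATP-MgCl2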
# MEKK2wt confirm – raises or lowers MEK5 binding to wildtype human MEKK2, retest; shares compounds with MEKK3 PB1 HTS; bead flow cytometry, Alexa488-MEK5 binding to MEKK2 WT; actives lie on both sides; binding response (% of control), % at 10 µM; actives 2.4% (n = 5,900); in the data active = binding response below about 16% or above about 210%; inactive = in between
# MEKK2mut confirm – signal of MEK5 binding to mutant human MEKK2, retest | shares compounds with MEKK3 PB1 HTS | bead flow cytometry, Alexa488-MEK5 binding to MEKK2 mutant | percent response, % at 10 µM | actives 2% (n = 5,900); in the data active = percent response mostly above about 71%, no sharp cut-off; inactive = mostly below about 38%;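 note: higher means compound restores mutant binding toward wildtype level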
# MEKK3-MEK5 inh – confirmation of inhibitors of MEK5 binding to human MEKK3 | binding response (% of control), % at 10 µM | AID 1894 | shares compounds with MEKK3 PB1 HTS | bead flow cytometry, Alexa488-MEK5 binding to MEKK3; stronger effect = lower value | actives 1.8% (n = 5,900);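 active = binding response below 72% of control, or above a set upper limit, though filed actives all read lower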;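 note: 100% = DMSO only wells and 0% = binding blocked by excess unlabeled MEK5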
# Active calls of the source: *; i = inactive; ? = inconclusive; / = not tested or not shown; [ ] = another dose, or the depositor's remark. Rows were chosen to be rich in hits. Some 2.5% of all compounds tested hit in one or more screens of this group.
SMILES,MEKK3 PB1 HTS,T cell modulator,MEKK2 mut-MEK5,MEKK2 WT-MEK5,Rce1 inh,UCH37 inh,MEKK2wt confirm,MEKK2mut confirm,MEKK3-MEK5 inh
Cc1c2ccccc2nc2c(F)c(N(C)C)c(F)c(F)c12,145*,587,0,100,i,4,97,-2,101
COCCn1c(SCc2ccc(F)cc2)nc2ccccc2c1=O,102,355,6,101,i,3,/,/,/
Cc1nc2scc(-c3ccccc3)c2c(=O)n1N=Cc1ccco1,/,/,/,/,/,0,/,/,/
O=C(/N=C1/c2ccccc2CN1c1ccccc1)Nc1ccccc1,138*,149,1,109,i,/,102,4,103
CC(=O)ON=Cc1c(Cl)n(C)c2ccccc12,/,/,/,/,/,2,/,/,/
O=C(Cn1c(=O)n(-c2ccccc2)c(=O)c2oc3ccccc3c21)Nc1ccccc1,131*,260,0,103,i,3,106,4,102
O=C(CN1CCOCC1)NNc1c2ccccc2nc2ccccc12,40*[inhibitor],836,-9,37*[inhibitor],i,5,103,-3,105
O=C(COC(=O)CCNS(=O)(=O)c1ccc2c(c1)OCCO2)NC1CCCc2ccccc21 (stereo not given),124*,210,4,115,i,3,100,-2,100
CC(C)(C)NC(=O)NC(=O)COC(=O)Cc1coc2ccc3ccccc3c12,143*,352,1,112,i,3,95,-3,97
CC(O)CCc1nc2ccc(C(=O)O)cc2[nH]1 (stereo not given),/,108,/,/,i,6,/,/,/
O=C(/C=C/c1ccc(O)cc1)c1ccccc1,85,285,-13,85,i,5,/,/,/
CC(C)CNC(=O)CN1C(=O)NC(Cc2c[nH]c3ccccc23)C1=O (stereo not given),67*[inhibitor],837,-27,76,i,0,110,9,105
COc1ccc(C[C@H]2CN3C(=NC[C@@H]3C(C)C)N2C[C@H](C)NC(=O)c2ccc(C)c(Br)c2)cc1,107,180,37,153*,i,5,141,19,108
CCOC(=O)c1sc(NC(=O)c2ccc(Cl)s2)cc1C,111,535,4,109,i,-112,/,/,/
COc1cccc(C=NNC(=O)c2c(-c3ccccc3)noc2C)c1,/,/,/,/,/,2,/,/,/
CCN(C(=O)c1cc2c(=O)[nH]c3ccc(C)cc3c2s1)c1ccc(F)cc1,129*,324,25,113,i,-21,95,-2,95
COc1ccc(Br)cc1C(=O)NN=Cc1cccnc1,/,/,/,/,/,4,/,/,/
Cc1ccc(S(=O)(=O)NCCC(=O)NCc2ccccc2)cc1,110,87,7,107,i,4,/,/,/
CC(OC(=O)Cc1coc2ccc3ccccc3c12)C(=O)NC(N)=O (stereo not given),92,330,-9,95,i,-4,/,/,/
COc1ccc(Cc2nnc(NN=Cc3ccc(C)o3)[nH]c2=O)cc1,/,/,/,/,/,5,/,/,/
CC[C@H](C)[C@@H](CN[C@H](C)CNC)NCCC(c1ccccc1)c1ccccc1,106,i,5,138*,i,0,135,30,104
CCOc1cc(C=NNC(=O)Cc2ccc(C(F)(F)F)cc2[N+](=O)[O-])c(Br)cc1OC,/,/,/,/,/,4,/,/,/
O=C(Cc1cccc2ccccc12)NN=Cc1ccc(OC(=O)/C=C/c2ccco2)cc1,/,/,/,/,/,1,/,/,/
Cc1ccc(-c2cn3cccnc3n2)cc1NC(=O)c1cccs1,133*,265,0,103,i,i,99,-1,99
O=S(=O)(NCc1ccccc1)c1ccc(F)cc1Br,86,838,-15,86,i,-2,/,/,/
SMILES,MEKK3 PB1 HTS,T cell modulator,MEKK2 mut-MEK5,MEKK2 WT-MEK5,Rce1 inh,UCH37 inh,MEKK2wt confirm,MEKK2mut confirm,MEKK3-MEK5 inh
CCC(=NNC(=O)c1ccccc1O)c1c(C)[nH]n(-c2ccccc2)c1=O,/,/,/,/,/,-10,/,/,/
COc1ccc(C(C)C)cc1S(=O)(=O)N1CCC(C(=O)N2CCN(C)CC2)CC1,99,260,7,105,i,0,/,/,/
O=C(CN1C(=O)CSc2ccccc21)NC1CCCC1,/,442,/,/,i,2,/,/,/
NNC(=O)c1oc2ccccc2c1-n1cccc1,143*,203,4,121,i,-1,94,-6,95
COc1ccc(C=NNC(=O)Cn2c(Cc3ccc(OC)c(OC)c3)nc3ccccc32)cc1OC,/,/,/,/,/,2,/,/,/
Cc1cc(N/N=C2/CCCc3ccccc32)nc2ccccc12,108,306,28,160*,i,/,154,28,109
Cc1sc2nc(CN3CCC(C)CC3)nc(Cl)c2c1C,161*,206,6,111,i,-1,97,-3,95
CCC(C)=NNS(=O)(=O)c1ccc(C)c([N+](=O)[O-])c1,/,/,/,/,/,1,/,/,/
COc1ccc(C(=O)C[n+]2ccccc2C=NO)cc1,/,/,/,/,/,4,/,/,/
COc1ccc(C=Nn2cnc3c([nH]c4ccc(Br)cc43)c2=O)cc1CN1CCOCC1,/,/,/,/,/,5,/,/,/
CC(C)NC(=S)NN=Cc1ccc(C(C)(C)C)cc1,/,/,/,/,/,2,/,/,/
CCCCN(C(=O)CSc1nnc2ccccn12)c1c(N)n(Cc2ccccc2)c(=O)[nH]c1=O,128*,409,0,106,i,1,108,7,102
CC(O)Cn1c(N2CCCC2)nc2c1c(=O)n(C)c(=O)n2C (stereo not given),102,198,7,107,i,2,/,/,/
COc1ccc(CNC(=S)Nc2cccc(C)c2C)cc1,78*[inhibitor],594,-11,82,i,-1,98,-1,101
CCCC1Cc2c(sc(NC(=S)NC(=O)c3ccccc3)c2C#N)CO1 (stereo not given),134*,160,0,105,i,4,97,-3,93
CN1c2ccccc2C(O)=C(C(=S)Nc2ccccc2)S1(=O)=O,118,275,4,113,i,16,/,/,/
CCOC(=O)c1cc(-c2ccc(C=Nn3cnnc3)o2)ccc1Cl,/,/,/,/,/,1,/,/,/
COc1ccccc1CCc1nnc(CCC(=O)NC(C)Cn2nc(C)cc2C)o1 (stereo not given),37*[inhibitor],279,-18,50,i,2,104,4,107
Cc1ccc(NC(=O)N(Cc2cccs2)Cc2cc3cc4c(cc3[nH]c2=O)OCO4)cc1,130*,80,0,104,i,-14,91,-8,96
